# Measurements: ChEMBL document CHEMBL1125014, “Synthesis and structure-activity relationships of new 9-N-alkyl derivatives of 9(S)-erythromycylamine” (1990)
# Columns and labels:
# Rattus norvegicus [1] = species: Rattus norvegicus; assay: Fluid concentration in serum tissue was determined in rats at 2 h; type: functional
# Procedure, shortened: (§1)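 Rats dosed by gavage at 20 mg/kg; lung, liver, kidney, urine and serum sampled at 0.5, 1, 2, 4 and 6 h after dosing. Antibiotic measured by microbiological assay with Micrococcus luteus seeded in Antibiotic Medium 1. Zone sizes were read against the standard curve for the same compound. Each value is the average of three rats per time point.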
# Rattus norvegicus [2] = species: Rattus norvegicus; assay: Fluid concentration in serum tissue was determined in rats at 4 h; type: functional; procedure, shortened: as §1
# Rattus norvegicus [3] = species: Rattus norvegicus; assay: Fluid concentration in kidney tissue was determined in rats at 6 h; type: functional
# Procedure, shortened: (§2)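 Rats were gavaged at 20 mg/kg and tissues sampled 0.5–6 h after dosing. Drug was assayed microbiologically with Micrococcus luteus seeded in Antibiotic Media 1. Zone sizes were read against each compound's own standard curve. Values are the mean of three rats per time point, in μg/g.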
# Rattus norvegicus [4] = species: Rattus norvegicus; assay: Fluid concentration in urine tissue was determined in rats at 2 h; type: functional; procedure, shortened: as §1
# Rattus norvegicus [5] = assay: Plasma concentration in rats was determined by subcutaneous administration, 20 mg/kg at 20 min; type: functional, organism-based; design: dose 20 mg/kg
# Procedure, shortened: (§3)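 Peripheral plasma antibiotic levels in rats given 20 mg/kg orally or subcutaneously. Plasma was sampled at timed points after dosing. Levels were measured by microbiological agar assay with Micrococcus luteus seeded in Antibiotic Media 1, reading zone sizes, and were calculated from a standard curve for the appropriate compound. Each value is the average of three rats per time point, in μg/mL.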
# Rattus norvegicus [6] = assay: Plasma concentration in rats was determined by subcutaneous administration, 20 mg/kg at 5 min; type: functional, organism-based; design: dose 20 mg/kg; procedure, shortened: as §3
# Mus musculus [7] = assay: Plasma concentration in mice was determined by oral administration, 20 mg/kg at 1 h; type: functional, organism-based; design: dose 20 mg/kg
# Procedure, shortened: (§4)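 Mice given 20 mg/kg orally or subcutaneously; peripheral plasma sampled at 5, 20 and 40 min and at 1, 2 and 4 h after dosing. Microbiological assay used Micrococcus luteus seeded in Antibiotic Medium 1, with zone sizes converted by the compound's own standard curve. Each value is the average of five mice per time point.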
# Rattus norvegicus [8] = species: Rattus norvegicus; assay: Fluid concentration in urine tissue was determined in rats at 0.5 h; type: functional; procedure, shortened: as §1
# Mus musculus [9] = assay: Plasma concentration in mice was determined by oral administration, 20 mg/kg at 4 h; type: functional, organism-based; design: dose 20 mg/kg; procedure, shortened: as §4
# Rattus norvegicus [10] = species: Rattus norvegicus; assay: Fluid concentration in kidney tissue was determined in rats at 1 h; type: functional; procedure, shortened: as §2
# Mus musculus [11] = assay: ED50 value was measured by po administration against streptococcus pyogenes infection in mice (in vivo, in experiment 2); type: functional
# Procedure, shortened: (§5)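 Infected mice were dosed orally or subcutaneously at 1 and 5 h postinfection, 0.25 mL of antibiotic solution in 10% aqueous ethanol per dose. Tartaric acid was added where needed for solubility. Several dose concentrations were tested to give the ED50.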
# Rattus norvegicus [12] = species: Rattus norvegicus; assay: Fluid concentration in urine tissue was determined in rats at 6 h; type: functional; procedure, shortened: as §1
# Rattus norvegicus [13] = species: Rattus norvegicus
# Mus musculus [14] = assay: Plasma concentration in mice was determined by oral administration, 20 mg/kg at 2 h; type: functional, organism-based; design: dose 20 mg/kg; procedure, shortened: as §4
# Mus musculus [15] = assay: ED50 value was measured by sc administration against streptococcus pneumoniae infection in mice (in vivo, in experiment 2); type: functional; procedure, shortened: as §5
# Rattus norvegicus [16] = species: Rattus norvegicus; assay: Fluid concentration in urine tissue was determined in rats at 4 h; type: functional; procedure, shortened: as §1
# Mus musculus [17] = assay: Plasma concentration in mice was determined by oral administration, 20 mg/kg at 20 min; type: functional, organism-based; design: dose 20 mg/kg; procedure, shortened: as §4
# Rattus norvegicus [18] = species: Rattus norvegicus; remark: listed apart in the source
# Mus musculus [19] = assay: ED50 value was measured by sc administration against staphylococcus aureus infection in mice (in vivo, in experiment 2); type: functional; procedure, shortened: as §5
# Rattus norvegicus [20] = species: Rattus norvegicus; assay: Fluid concentration in kidney tissue was determined in rats at 4 h; type: functional; procedure, shortened: as §2
# Mus musculus [21] = assay: Plasma concentration in mice was determined by oral administration, 20 mg/kg at 5 min; type: functional, organism-based; design: dose 20 mg/kg; procedure, shortened: as §4
# Rattus norvegicus [22] = species: Rattus norvegicus; assay: Fluid concentration in kidney tissue was determined in rats at 0.5 h; type: functional; procedure, shortened: as §2
# Rattus norvegicus [23] = species: Rattus norvegicus; assay: Fluid concentration in liver tissue was determined in rats at 4 h; type: functional; procedure, shortened: as §1
# Mus musculus [24] = assay: (§6) ED50 value was measured by sc administration against streptococcus pyogenes infection in mice (in vivo, in experiment 3); type: functional; procedure, shortened: as §5
# Rattus norvegicus [25] = species: Rattus norvegicus; assay: Fluid concentration in serum tissue was determined in rats at 1 h; type: functional; procedure, shortened: as §1
# Rattus norvegicus [26] = assay: Plasma concentration in rats was determined by subcutaneous administration, 20 mg/kg at 4 h; type: functional, organism-based; design: dose 20 mg/kg; procedure, shortened: as §3
# Rattus norvegicus [27] = species: Rattus norvegicus; remark: listed apart in the source
# Mus musculus [28] = species: Mus musculus
# Rattus norvegicus [29] = species: Rattus norvegicus; remark: listed apart in the source
# Rattus norvegicus [30] = assay: Plasma concentration in rats was determined by oral administration, 20 mg/kg at 1 hr; type: functional, organism-based; design: dose 20 mg/kg; procedure, shortened: as §3
# Rattus norvegicus [31] = species: Rattus norvegicus; assay: Fluid concentration in kidney tissue was determined in rats at 1 hr; type: functional; procedure, shortened: as §2
# Mus musculus [32] = assay: Plasma concentration of compound in mice by oral administration, 20 mg/kg at 4 hr; type: functional, organism-based; design: dose 20 mg/kg
# Procedure, shortened: as §3, with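 “mice after a” for “rats given”, “oral dose,” for “orally or subcutaneously. Plasma was”, “administration.” for “dosing.”, “five mice” for “three rats”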
# Rattus norvegicus [33] = species: Rattus norvegicus; assay: Fluid concentration in liver tissue was determined in rats at 4 hr; type: functional; procedure, shortened: as §1
# Rattus norvegicus [34] = species: Rattus norvegicus; assay: Fluid concentration in kidney tissue was determined in rats at 2 hr; type: functional; procedure, shortened: as §2
# Rattus norvegicus [35] = species: Rattus norvegicus; assay: Fluid concentration in urine was determined in rats at 4 hr; type: functional; procedure, shortened: as §1
# Rattus norvegicus [36] = assay: Plasma concentration in rats was determined by subcutaneous administration, 20 mg/kg at 2 hr; type: functional, organism-based; design: dose 20 mg/kg; procedure, shortened: as §3
# Rattus norvegicus [37] = species: Rattus norvegicus; remark: listed apart in the source
# Rattus norvegicus [38] = species: Rattus norvegicus; assay: Fluid concentration in serum was determined in rats at 0.5 hr; type: functional; procedure, shortened: as §1
# Mus musculus [39] = species: Mus musculus; remark: listed apart in the source
# Rattus norvegicus [40] = species: Rattus norvegicus; assay: Fluid concentration in urine was determined in rats at 6 hr; type: functional; procedure, shortened: as §1
# Rattus norvegicus [41] = species: Rattus norvegicus; assay: Fluid concentration in serum was determined in rats at 2 hr; type: functional; procedure, shortened: as §1
# Rattus norvegicus [42] = species: Rattus norvegicus; assay: Fluid concentration in kidney tissue was determined in rats at 0.5 hr; type: functional; procedure, shortened: as §2
# Rattus norvegicus [43] = species: Rattus norvegicus; assay: Fluid concentration in liver tissue was determined in rats at 6 hr; type: functional; procedure, shortened: as §1
# Rattus norvegicus [44] = species: Rattus norvegicus; remark: listed apart in the source
# Mus musculus [45] = species: Mus musculus; remark: listed apart in the source
# Enterococcus faecalis = assay: MIC value was measured against streptococcus faecalis X66; type: functional
# Procedure, shortened: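 Susceptibility determined by standard agar-dilution method against a panel of bacterial strains.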
# Rattus norvegicus [46] = species: Rattus norvegicus; assay: Fluid concentration in serum was determined in rats at 1 hr; type: functional; procedure, shortened: as §1
# Rattus norvegicus [47] = species: Rattus norvegicus; assay: Fluid concentration in kidney tissue was determined in rats at 6 hr; type: functional; procedure, shortened: as §2
# Rattus norvegicus [48] = species: Rattus norvegicus; assay: Fluid concentration in urine was determined in rats at 2 hr; type: functional; procedure, shortened: as §1
# Rattus norvegicus [49] = assay: Plasma concentration in rats was determined by oral administration, 20 mg/kg at 4 hr; type: functional, organism-based; design: dose 20 mg/kg; procedure, shortened: as §3
# Mus musculus [50] = assay: as §6; type: functional; remark: listed apart in the source
# Rattus norvegicus [51] = assay: Plasma concentration in rats was determined by oral administration, 20 mg/kg at 8 hr; type: functional, organism-based; design: dose 20 mg/kg; procedure, shortened: as §3
# Rattus norvegicus [52] = species: Rattus norvegicus; remark: listed apart in the source
# Rattus norvegicus [53] = species: Rattus norvegicus; assay: Fluid concentration in liver tissue was determined in rats at 2 hr; type: functional; procedure, shortened: as §1
structure (smiles),measurement,setting,value
CCCN[C@@H]1[C@H](C)[C@@H](O)[C@](C)(O)[C@@H](CC)OC(=O)[C@H](C)[C@@H](OC2CC(C)(OC)C(O)C(C)O2)[C@H](C)[C@@H](OC2OC(C)CC(N(C)C)C2O)[C@](C)(O)C[C@H]1C (some centres undefined),Activity,Rattus norvegicus [1],0.23 µg/mL
same,Activity,Rattus norvegicus [2],0.12 µg/mL
same,Activity,Rattus norvegicus [3],3.21 µg/mL
same,Activity,Rattus norvegicus [4],4.8 µg/mL
same,Plasma concentration,Rattus norvegicus [5],0.07 µg/mL
same,Plasma concentration,Rattus norvegicus [6],0.04 µg/mL
same,Plasma concentration,Mus musculus [7],0.08 µg/mL
same,Activity,Rattus norvegicus [8],3.92 µg/mL
same,Plasma concentration,Mus musculus [9],0.06 µg/mL
same,Activity,Rattus norvegicus [10],0.31 µg/mL
same,ED50,Mus musculus [11],6 mg/kg
same,Activity,Rattus norvegicus [12],11.3 µg/mL
same,Plasma concentration,Rattus norvegicus [13],0.06 µg/mL
same,Plasma concentration,Mus musculus [14],0.07 µg/mL
same,ED50,Mus musculus [15],2.1 mg/kg
same,Activity,Rattus norvegicus [16],18.63 µg/mL
same,Plasma concentration,Mus musculus [17],0.01 µg/mL
same,Plasma concentration,Rattus norvegicus [18],0.01 µg/mL
same,ED50,Mus musculus [19],2.1 mg/kg
same,Activity,Rattus norvegicus [20],4.28 µg/mL
same,Plasma concentration,Mus musculus [21],0 µg/mL
same,Activity,Rattus norvegicus [22],0.1 µg/mL
same,Activity,Rattus norvegicus [23],3.06 µg/mL
same,ED50,Mus musculus [24],1.7 mg/kg
same,Activity,Rattus norvegicus [25],0.04 µg/mL
same,Plasma concentration,Rattus norvegicus [26],0.23 µg/mL
CC[C@H]1OC(=O)[C@H](C)[C@@H](O[C@H]2C[C@@](C)(OC)[C@@H](O)[C@H](C)O2)[C@H](C)[C@@H](O[C@@H]2O[C@H](C)C[C@H](N(C)C)[C@H]2O)[C@](C)(O)C[C@@H](C)C(=O)[C@H](C)[C@@H](O)[C@]1(C)O [ERYTHROMYCIN],Plasma concentration,Rattus norvegicus [27],4.2 µg/mL
same,Plasma concentration,Mus musculus [28],0 µg/mL
same,Plasma concentration,Rattus norvegicus [29],1.31 µg/mL
same,Plasma concentration,Rattus norvegicus [30],0.04 µg/mL
same,Activity,Rattus norvegicus [31],0.15 µg/mL
same,Plasma concentration,Mus musculus [32],0 µg/mL
same,Activity,Rattus norvegicus [33],0 µg/mL
same,Activity,Rattus norvegicus [34],0 µg/mL
same,Activity,Rattus norvegicus [35],8.8 µg/mL
same,Plasma concentration,Rattus norvegicus [36],1.06 µg/mL
same,Plasma concentration,Rattus norvegicus [37],1.16 µg/mL
same,Activity,Rattus norvegicus [38],0.01 µg/mL
same,Plasma concentration,Mus musculus [39],0 µg/mL
same,Activity,Rattus norvegicus [40],0.35 µg/mL
same,Activity,Rattus norvegicus [41],0 µg/mL
same,Activity,Rattus norvegicus [42],0.17 µg/mL
same,Activity,Rattus norvegicus [43],0 µg/mL
same,Plasma concentration,Rattus norvegicus [44],0 µg/mL
same,Plasma concentration,Mus musculus [45],0.1 µg/mL
same,MIC,Enterococcus faecalis,0.06 µg/mL
same,Activity,Rattus norvegicus [46],0.4 µg/mL
same,Activity,Rattus norvegicus [47],0 µg/mL
same,Activity,Rattus norvegicus [48],2.5 µg/mL
same,Plasma concentration,Rattus norvegicus [49],0.02 µg/mL
same,ED50,Mus musculus [50],2.8 mg/kg
same,Plasma concentration,Rattus norvegicus [51],0.01 µg/mL
same,Plasma concentration,Rattus norvegicus [52],1.21 µg/mL
same,Activity,Rattus norvegicus [53],0.04 µg/mL
